Test results reported in ChEMBL document CHEMBL4028917, “(+)-Methyl (1R,2S)-2-{[4-(4-Chlorophenyl)-4-hydroxypiperidin-1-yl]methyl}-1-phenylcyclopropanecarboxylate [(+)-MR200] Derivatives as Potent and Selective Sigma Receptor Ligands: Stereochemistry and Pharmacological Properties” (J Med Chem, 2018).
pKi: −log10 of the molar value. Calls of active or inactive are those of the source. No cut-off for these calls is given here.

molecular target: D(2) dopamine receptor (Rattus norvegicus, UniProt P61169); assay: Displacement of [3H]-spiperone from dopamine D2 receptor in rat strriatum after 15 mins by liquid scintillation counting method
Sequence (P61169 whole entry): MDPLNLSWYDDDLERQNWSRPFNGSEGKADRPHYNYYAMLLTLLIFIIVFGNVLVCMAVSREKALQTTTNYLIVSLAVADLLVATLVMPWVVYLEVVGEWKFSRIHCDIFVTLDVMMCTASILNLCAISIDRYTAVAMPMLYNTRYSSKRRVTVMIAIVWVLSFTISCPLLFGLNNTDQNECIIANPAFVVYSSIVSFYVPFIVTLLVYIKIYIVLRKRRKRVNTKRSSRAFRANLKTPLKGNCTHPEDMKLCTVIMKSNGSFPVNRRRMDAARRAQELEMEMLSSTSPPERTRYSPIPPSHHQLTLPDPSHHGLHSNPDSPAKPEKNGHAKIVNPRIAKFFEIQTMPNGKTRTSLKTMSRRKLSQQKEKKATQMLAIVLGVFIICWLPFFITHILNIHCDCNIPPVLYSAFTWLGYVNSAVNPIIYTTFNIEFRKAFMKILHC

SMILES | pKi
COC(=O)C1(c2ccccc2)CC1CN1CCC(O)(c2ccc(Cl)cc2)CC1 (single isomer, unassigned; (-)) | 6.42
COC(=O)C1(c2ccccc2)CC1CN1CCC(O)(c2ccc(Cl)cc2)CC1 (single isomer, unassigned; (+)) | 5.49
COC(=O)[C@@]1(c2ccccc2)C[C@@H]1CN1CCC(O)(c2ccc(Cl)cc2)CC1 | 5.30
COC(=O)[C@]1(c2ccccc2)C[C@H]1CN1CCC(O)(c2ccc(Cl)cc2)CC1 | 5.25

system: Mus musculus; assay: Antinociceptive activity in CD1 mouse model of mechanical nociception assessed as effect on struggle response latency at 8 mg/kg, sc administered 30 mins before behavioral evaluation by paw pressure test; type: functional, organism-based
Procedure, shortened: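 Female CD1 mice (25–30 g) in the paw pressure test. A 450 g blunt cone was pressed on the dorsal hindpaw until a struggle response, and latency (s) was recorded. Each hindpaw was tested twice, alternately, 1 min apart. Morphine (4 mg/kg) or HPMC vehicle was given s.c. 30 min before testing. Test drugs were given s.c. in HPMC 5 min before morphine. Mean ± SEM, 6–8 animals; one-way ANOVA with Bonferroni.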

SMILES | Activity
CN1CCN(CCc2ccc(Cl)c(Cl)c2)CC1 | Active

molecular target: Sigma non-opioid intracellular receptor 1 (Cavia porcellus, UniProt Q60492); assay: Displacement of [3H]-(+)-pentazocine from sigma1 receptor in guinea pig brain membrane after 150 mins by liquid scintillation counting method; type: cell membranes
Sequence (Q60492 whole entry): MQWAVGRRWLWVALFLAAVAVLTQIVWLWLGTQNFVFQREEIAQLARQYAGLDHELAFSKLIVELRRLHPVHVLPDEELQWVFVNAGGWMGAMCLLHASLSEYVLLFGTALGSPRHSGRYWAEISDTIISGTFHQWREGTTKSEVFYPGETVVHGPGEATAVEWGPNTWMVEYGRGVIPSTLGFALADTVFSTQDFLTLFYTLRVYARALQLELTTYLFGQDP

SMILES | pKi
CCCOC(=O)[C@@]1(c2ccccc2)C[C@H]1CN1CCC(O)(c2ccc(Cl)cc2)CC1 | 7.48
COC(=O)C1(c2ccccc2)CC1CN1CCC(O)(c2ccc(Cl)cc2)CC1 (single isomer, unassigned; (-)) | 8.25
COC(=O)C1(c2ccccc2)CC1CN1CCC(O)(c2ccc(Cl)cc2)CC1 (single isomer, unassigned; (+)) | 8.82
COC(=O)[C@@]1(c2ccccc2)C[C@@H]1CN1CCC(O)(c2ccc(Cl)cc2)CC1 | 6.89
COC(=O)[C@]1(c2ccccc2)C[C@H]1CN1CCC(O)(c2ccc(Cl)cc2)CC1 | 7.96

molecular target: not listed separately; assay: Displacement of [3H]-(+)-DTG from sigma2 receptor in guinea pig brain membrane after 120 mins by liquid scintillation counting method; type: cell membranes, Cavia porcellus

SMILES | pKi
CCCOC(=O)[C@@]1(c2ccccc2)C[C@H]1CN1CCC(O)(c2ccc(Cl)cc2)CC1 | 6.54
COC(=O)C1(c2ccccc2)CC1CN1CCC(O)(c2ccc(Cl)cc2)CC1 (single isomer, unassigned; (-)) | 7.63
COC(=O)C1(c2ccccc2)CC1CN1CCC(O)(c2ccc(Cl)cc2)CC1 (single isomer, unassigned; (+)) | 7.66
COC(=O)[C@@]1(c2ccccc2)C[C@@H]1CN1CCC(O)(c2ccc(Cl)cc2)CC1 | 6.85
COC(=O)[C@]1(c2ccccc2)C[C@H]1CN1CCC(O)(c2ccc(Cl)cc2)CC1 | 7.40

organism: Cavia porcellus; assay: Selectivity index, ratio of Ki for sigma2 receptor in guinea pig brain membrane […]; type: cell membranes

SMILES | Ratio Ki
CCCOC(=O)[C@@]1(c2ccccc2)C[C@H]1CN1CCC(O)(c2ccc(Cl)cc2)CC1 | 8.8
COC(=O)[C@@]1(c2ccccc2)C[C@@H]1CN1CCC(O)(c2ccc(Cl)cc2)CC1 | 1.1
COC(=O)[C@]1(c2ccccc2)C[C@H]1CN1CCC(O)(c2ccc(Cl)cc2)CC1 | 3.6

molecular target: D(1A) dopamine receptor (Rattus norvegicus, UniProt P18901); assay: Binding affinity to dopamine D1 receptor in rat striatum by liquid scintillation counting method
Sequence (P18901 whole entry): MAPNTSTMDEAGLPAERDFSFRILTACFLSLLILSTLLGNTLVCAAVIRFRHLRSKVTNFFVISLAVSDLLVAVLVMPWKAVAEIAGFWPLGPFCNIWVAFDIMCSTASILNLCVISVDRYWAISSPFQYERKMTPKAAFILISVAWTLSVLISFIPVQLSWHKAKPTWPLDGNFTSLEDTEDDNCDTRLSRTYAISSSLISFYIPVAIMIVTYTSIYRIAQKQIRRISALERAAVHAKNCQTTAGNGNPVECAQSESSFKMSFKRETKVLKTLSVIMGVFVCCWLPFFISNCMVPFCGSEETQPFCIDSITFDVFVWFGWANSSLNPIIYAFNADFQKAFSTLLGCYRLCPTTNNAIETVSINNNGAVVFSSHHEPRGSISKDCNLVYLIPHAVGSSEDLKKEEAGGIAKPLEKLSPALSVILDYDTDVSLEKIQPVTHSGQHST

SMILES | pKi
COC(=O)C1(c2ccccc2)CC1CN1CCC(O)(c2ccc(Cl)cc2)CC1 (single isomer, unassigned; (-)) | < 5.00
COC(=O)C1(c2ccccc2)CC1CN1CCC(O)(c2ccc(Cl)cc2)CC1 (single isomer, unassigned; (+)) | < 5.00
COC(=O)[C@@]1(c2ccccc2)C[C@@H]1CN1CCC(O)(c2ccc(Cl)cc2)CC1 | < 5.00
COC(=O)[C@]1(c2ccccc2)C[C@H]1CN1CCC(O)(c2ccc(Cl)cc2)CC1 | < 5.00
